Laboratory results taken from ChEMBL document CHEMBL3526048, “In vitro metabolism of rivoglitazone, a novel peroxisome proliferator-activated receptor γ agonist, in rat, monkey, and human liver microsomes and freshly isolated hepatocytes” (Drug Metab Dispos, 2011).

Experiments:
[1] = molecular target: T1, UDP-glucuronosyltransferase 2B7 (Homo sapiens, UniProt P16662); test: Activity of human UGT2B7 expressed in microsomes isolated from baculovirus infected insect cell assessed as enzyme-mediated compound formation treated with [14C]-rivoglitazone at 20 uM after 4 hrs by radio-HPLC/LC-MS/MS analysis in presence of UDPGA, UDPGA/SAM
T1 sequence (P16662 whole entry): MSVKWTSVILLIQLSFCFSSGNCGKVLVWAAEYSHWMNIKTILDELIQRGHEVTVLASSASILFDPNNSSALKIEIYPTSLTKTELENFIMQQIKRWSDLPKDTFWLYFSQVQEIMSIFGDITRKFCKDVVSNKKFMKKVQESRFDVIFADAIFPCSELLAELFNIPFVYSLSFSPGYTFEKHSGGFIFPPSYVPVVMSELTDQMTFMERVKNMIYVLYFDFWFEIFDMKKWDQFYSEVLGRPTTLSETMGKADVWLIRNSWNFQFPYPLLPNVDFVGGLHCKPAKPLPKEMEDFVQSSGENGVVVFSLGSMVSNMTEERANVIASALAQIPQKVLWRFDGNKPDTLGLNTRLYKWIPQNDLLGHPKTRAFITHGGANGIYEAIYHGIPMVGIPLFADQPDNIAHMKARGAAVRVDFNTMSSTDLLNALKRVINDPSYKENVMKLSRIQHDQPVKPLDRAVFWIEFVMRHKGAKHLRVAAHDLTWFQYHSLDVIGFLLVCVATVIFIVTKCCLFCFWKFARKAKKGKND

[2] = test system: Liver microsome; test: Drug metabolism in human liver microsomes assessed as formation of 2-mercapto-3-(4-((6-methoxy-1-methyl-1H-benzo[d]imidazol-2-yl)methoxy)phenyl)propanamide at 20 uM after 2 hrs by radio-HPLC/LC-MS/MS analysis in presence of NADPH-generating system and NADPH-generating system/SAM; assay type: ADME
[3] = Drug metabolism in cynomolgus monkey liver microsomes assessed as formation of 2-mercapto-3-(4-((6-methoxy-1-methyl-1H-benzo[d]imidazol-2-yl)methoxy)phenyl)propanamide at 20 uM after 2 hrs by radio-HPLC/LC-MS/MS analysis in presence of NADPH-generating system and NADPH-generating system/SAM; assay type: ADME, Macaca fascicularis
[4] = molecular target: T2, UDP-glucuronosyltransferase 1A4 (Homo sapiens, UniProt P22310); test: (§1) Activity of human UGT1A4 expressed in microsomes isolated from baculovirus infected insect cell assessed as enzyme-mediated (2S,3S,4S,5R,6R)-6-((1-carboxy-2-(4-((6-methoxy-1-methyl-1H-benzo[d]imidazol-2-yl)methoxy)phenyl)ethylthio)carbonylamino)-3,4,5-trihydroxytetrahydro-2H-pyran-2-carboxylic acid formation at 20 uM after 4 hrs by radio-HPLC/LC-MS/MS analysis in presence of UDPGA; assay type: ADME
T2 sequence (P22310 whole entry): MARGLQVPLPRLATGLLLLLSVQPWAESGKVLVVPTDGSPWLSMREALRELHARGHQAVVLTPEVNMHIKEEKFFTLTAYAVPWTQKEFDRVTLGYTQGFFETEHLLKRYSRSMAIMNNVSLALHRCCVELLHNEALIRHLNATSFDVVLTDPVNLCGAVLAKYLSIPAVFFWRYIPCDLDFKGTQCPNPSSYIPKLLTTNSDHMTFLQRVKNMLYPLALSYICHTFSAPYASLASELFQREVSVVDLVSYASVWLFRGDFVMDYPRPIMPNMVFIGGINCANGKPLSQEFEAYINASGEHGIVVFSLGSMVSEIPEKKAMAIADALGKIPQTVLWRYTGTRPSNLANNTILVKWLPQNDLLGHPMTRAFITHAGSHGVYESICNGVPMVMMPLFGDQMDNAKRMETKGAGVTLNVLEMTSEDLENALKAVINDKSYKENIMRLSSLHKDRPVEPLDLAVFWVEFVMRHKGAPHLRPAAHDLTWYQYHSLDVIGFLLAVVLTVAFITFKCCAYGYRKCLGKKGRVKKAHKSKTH

[5] = molecular target: T3, UDP-glucuronosyltransferase 1A8 (Homo sapiens, UniProt Q9HAW9); test: as §1, with “UGT1A8” for “UGT1A4”; assay type: ADME
T3 sequence (Q9HAW9 whole entry): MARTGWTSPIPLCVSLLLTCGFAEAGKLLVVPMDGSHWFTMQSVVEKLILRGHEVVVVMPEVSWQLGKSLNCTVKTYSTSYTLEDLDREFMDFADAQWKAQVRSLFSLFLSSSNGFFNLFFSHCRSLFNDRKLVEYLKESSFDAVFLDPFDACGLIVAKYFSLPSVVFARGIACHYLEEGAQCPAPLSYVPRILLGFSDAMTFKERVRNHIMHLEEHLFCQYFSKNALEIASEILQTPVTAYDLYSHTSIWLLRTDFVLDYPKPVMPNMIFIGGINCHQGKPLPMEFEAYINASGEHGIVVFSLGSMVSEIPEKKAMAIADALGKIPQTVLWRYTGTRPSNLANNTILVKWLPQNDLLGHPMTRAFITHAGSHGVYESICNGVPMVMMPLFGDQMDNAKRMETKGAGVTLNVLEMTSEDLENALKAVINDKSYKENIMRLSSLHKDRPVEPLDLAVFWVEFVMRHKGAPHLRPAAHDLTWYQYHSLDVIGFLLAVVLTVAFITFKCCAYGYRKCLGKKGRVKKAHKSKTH

[6] = molecular target: T1, UDP-glucuronosyltransferase 2B7; test: Activity of human UGT2B7 expressed in microsomes isolated from baculovirus infected insect cell assessed as enzyme-mediated 3-(4-((6-methoxy-1-methyl-1H-benzo[d]imidazol-2-yl)methoxy)phenyl)-2-(methylthio)propanoic acid formation at 20 uM after 4 hrs by radio-HPLC/LC-MS/MS analysis in presence of NADPH-generating system/SAM and UDPGA/SAM in presence of UDPGA and UDPGA/SAM; assay type: ADME
[7] = molecular target: Cytochrome P450 2D6 (Homo sapiens, UniProt P10635); test: Activity of human CYP2D6 expressed in microsomes isolated from baculovirus infected insect cell assessed as enzyme-mediated 3-(4-((6-methoxy-1-methyl-1H-benzo[d]imidazol-2-yl)methoxy)phenyl)-2-(methylsulfinyl)propanamide formation at 20 uM after 2 hrs by radio-HPLC/LC-MS/MS analysis in presence of NADPH-generating system/SAM; assay type: ADME
Sequence of Cytochrome P450 2D6 (P10635 whole entry): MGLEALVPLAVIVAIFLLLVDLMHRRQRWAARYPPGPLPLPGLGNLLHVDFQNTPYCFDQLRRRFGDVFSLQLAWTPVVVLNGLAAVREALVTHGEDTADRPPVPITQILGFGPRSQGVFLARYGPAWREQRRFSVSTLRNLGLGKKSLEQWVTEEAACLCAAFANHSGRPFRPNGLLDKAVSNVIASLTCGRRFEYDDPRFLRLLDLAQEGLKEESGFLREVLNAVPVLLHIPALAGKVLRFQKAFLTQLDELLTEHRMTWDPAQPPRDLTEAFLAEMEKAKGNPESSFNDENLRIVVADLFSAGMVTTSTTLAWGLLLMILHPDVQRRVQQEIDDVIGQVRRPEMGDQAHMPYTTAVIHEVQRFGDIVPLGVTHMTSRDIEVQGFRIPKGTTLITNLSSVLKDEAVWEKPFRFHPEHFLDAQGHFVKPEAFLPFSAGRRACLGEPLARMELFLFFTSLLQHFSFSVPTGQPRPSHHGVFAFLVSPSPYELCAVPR

[8] = molecular target: Cytochrome P450 3A5 (Homo sapiens, UniProt P20815); test: Activity of human CYP3A5 expressed in microsomes isolated from baculovirus infected insect cell assessed as enzyme-mediated 3-(4-((6-methoxy-1-methyl-1H-benzo[d]imidazol-2-yl)methoxy)phenyl)-2-(methylsulfonyl)propanamide formation at 20 uM after 2 hrs by radio-HPLC/LC-MS/MS analysis in presence of NADPH-generating system/SAM; assay type: ADME
Sequence of Cytochrome P450 3A5 (P20815 whole entry): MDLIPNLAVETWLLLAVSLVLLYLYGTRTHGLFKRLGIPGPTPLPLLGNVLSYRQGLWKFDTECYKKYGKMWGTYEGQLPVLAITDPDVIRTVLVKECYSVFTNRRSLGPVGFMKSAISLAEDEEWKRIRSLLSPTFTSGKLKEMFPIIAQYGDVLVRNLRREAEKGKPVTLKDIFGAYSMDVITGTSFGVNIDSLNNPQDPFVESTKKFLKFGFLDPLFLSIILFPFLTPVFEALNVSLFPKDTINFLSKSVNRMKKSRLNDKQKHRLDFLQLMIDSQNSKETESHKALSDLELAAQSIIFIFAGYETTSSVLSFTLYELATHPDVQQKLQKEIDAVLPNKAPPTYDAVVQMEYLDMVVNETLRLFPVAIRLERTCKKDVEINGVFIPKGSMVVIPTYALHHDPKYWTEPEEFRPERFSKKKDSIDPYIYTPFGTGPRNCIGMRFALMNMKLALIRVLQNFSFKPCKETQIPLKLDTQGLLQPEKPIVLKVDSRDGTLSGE
Summary of the method: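 cDNA-expressed human CYP3A5 in baculovirus-insect-cell microsomes (1 mg/ml protein) was incubated with [¹⁴C]rivoglitazone (20 μM) in 50 mM potassium phosphate (pH 7.4) or 100 mM Tris-HCl (pH 7.5). NADPH-generating system: 2 mM NADP⁺, 20 mM glucose 6-phosphate, 2 units/ml G6PDH, 10 mM MgCl₂. Incubation ran 2 h at 37°C with shaking; insect-cell control supersomes served as control. Acetonitrile stop, supernatant concentrated, then radio-HPLC, LC-MS and LC-MS/MS.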

SMILES: COc1ccc2nc(COc3ccc(CC(S)C(=O)O)cc3)n(C)c2c1 (stereo not drawn)
- Drug metabolism [1]: metabolite_detected

SMILES: COc1ccc2nc(COc3ccc(C[14CH]4SC(=O)NC4=O)cc3)n(C)c2c1.Cl (racemic)
- Drug metabolism [2]: metabolite_detected
- Drug metabolism [3]: metabolite_detected
- Drug metabolism [4]: metabolite_not_detected
- Drug metabolism [5]: metabolite_not_detected
- Drug metabolism [6]: metabolite_not_detected
- Drug metabolism [7]: metabolite_not_detected
- Drug metabolism [8]: metabolite_not_detected
